Source: PubChem BioAssay (Sanford-Burnham Center for Chemical Genomics)
An excerpt weighted towards active compounds, which were near 0.79% of everything screened.
mIAP act – increases mouse intestinal alkaline phosphatase activity | muIAP, CDP-Star luminescence, 30 min; hits give high values; 1 = vehicle-only enzyme signal, 0 = enzyme-free wells | activation factor at 10 µM | actives 0.24% (n = 330,000) | AID 2805;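 active = activation factor of at least 2 at 20 µM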
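also added = chemiluminescent substrate CDP-Star | test system = mouse IAP enzyme | signal = chemiluminescence readout | compound = DMSO-dissolved test compounds | incubation = 30 min at room temperature | benchmarks = DMSO wells, no-enzyme wells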
bIAP inh – blocks bovine intestinal alkaline phosphatase activity | purified bovine IAP, CDP-star luminescence, 30 min | inhibition, % at 20 µM | 190,000 tested, under 10 active;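 active = over 50% inhibition of intestinal alkaline phosphatase at 20 µM in the single-dose screen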
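Assay system: bovine IAP enzyme; medium: DEA buffer 100 mM, pH 9.8, with MgCl2 1.0 mM, ZnCl2 0.02 mM; doses: 20 µM single dose; incubation: enzyme reaction for 30 min at room temperature; detection: CDP-star luminescence signal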
hIAP activ – increases human intestinal alkaline phosphatase activity; P09923; actives 0.16% (n = 330,000); activation factor at 10 µM; purified human IAP, CDP-Star luminescence, 30 min; hits give high values; 1 = vehicle-only enzyme, 0 = enzyme-free background;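 active = activation factor of the enzyme at least 2-fold when tested at 20 µM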
Target sequence (P09923 whole entry, looked up): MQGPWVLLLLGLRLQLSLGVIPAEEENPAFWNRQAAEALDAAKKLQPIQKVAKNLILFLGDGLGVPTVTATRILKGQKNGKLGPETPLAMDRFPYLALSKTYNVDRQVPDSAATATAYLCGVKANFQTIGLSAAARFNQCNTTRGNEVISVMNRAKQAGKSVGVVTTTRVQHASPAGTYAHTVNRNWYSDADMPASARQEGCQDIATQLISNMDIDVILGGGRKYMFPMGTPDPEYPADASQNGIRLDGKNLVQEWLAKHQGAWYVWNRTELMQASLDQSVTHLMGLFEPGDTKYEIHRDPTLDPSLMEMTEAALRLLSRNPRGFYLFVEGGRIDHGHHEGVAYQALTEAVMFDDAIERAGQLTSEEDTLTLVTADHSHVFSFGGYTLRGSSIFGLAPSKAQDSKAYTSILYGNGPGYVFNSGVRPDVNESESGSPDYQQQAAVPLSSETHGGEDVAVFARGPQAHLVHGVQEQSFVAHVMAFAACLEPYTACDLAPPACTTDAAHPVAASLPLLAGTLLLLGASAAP
mIAP block – mouse IAP inhibition; AID 2806; actives 0.2% (n = 330,000); purified mouse IAP, CDP-Star luminescence, 30 min; inhibition, % at 10 µM;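 active = inhibition of at least 40% at 10 µM in the primary screen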;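 note: plate controls were DMSO with enzyme for no effect and no enzyme wells for full effect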
bIAP activator – intestinal alkaline phosphatase (bovine) activation | purified bovine IAP, CDP-star luminescence, 30 min; hits give high values; fold of DMSO-control signal, blank-subtracted | activation factor at 20 µM | actives 0.17% (n = 200,000) | AID 1016;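 active = activation factor of 2 or more at 20 µM, a signal rise over negative controls twice the positive control's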
hIAP block – blocks human intestinal alkaline phosphatase. purified IAP, CDP-Star luminescence, 30 min. inhibition, % at 10 µM. actives 0.12% (n = 330,000);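 active = inhibition reaching a set limit with compound at 10 µM in the primary screen, cut at about 35% in these data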;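 note: plate controls were DMSO wells with enzyme for no effect and no-enzyme buffer wells for full effect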
hIAP act confirm – human IAP activation confirmation. shares compounds with hIAP activ. activation (%Activity, negative = activation), % at 8.3 µM. purified IAP, CDP-Star luminescence, 30 min; hits give low values. AID 434926. actives 10% (n = 880);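 active = at least twofold enzyme activation in any of six single-dose repeats, which the averaged readout prints as negative percent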
* hit, by the source's call; · = not tested or not shown.

SMILES | mIAP act | bIAP inh | hIAP activ | mIAP block | bIAP activator | hIAP block | hIAP act confirm
COCCN(CCOC)S(=O)(=O)c1ccc(NC(=O)c2cnccn2)cc1 | 1.09 | · | 1.24 | -8.7 | · | -24.3 | ·
Cc1ccc(C)c(NC(=O)c2cc(-c3cc(C)ccc3O)n[nH]2)c1 | 1.12 | · | 2.21* | -11.6 | · | -121.4 | -57.6
CSCCC(NS(=O)(=O)c1ccc(C)cc1)C(=O)NNC(=O)c1csc(N2CCOCC2)n1 (configuration not stated) | 0.683 | · | 2.03* | 31.7 | · | -102.7 | 48.3
C#CCOCCOCCOCCNc1nc(N2CCN(C(=O)CCCCCCCCCCNC(=O)[C@H](CO)n3cc(CCCSC)nn3)CC2)nc(N2CCN(C(=O)CCCCCCCCCCNC(=O)[C@H](CCCCN)n3cc(CCO)nn3)CC2)n1 | 1.36 | · | 0.957 | -35.8 | · | 4.3 | ·
COc1ccc(CNC(=O)c2cc(-c3cc(C)ccc3O)n[nH]2)cc1 | 1.7 | · | 2.38* | -69.7 | · | -138.3 | -33.6
CCOC(=O)c1cnc(SCC(=O)c2ccccc2)nc1N | 0.961 | 9.9 | 0.647 | 3.9 | 0.9 | 35.3* | -436.4*
CC(=O)c1c(C)oc2ccc(NS(=O)(=O)c3ccc(O)c(C(=O)O)c3)cc12 | 0.869 | 5.6 | 1.05 | 13.1 | 0.9 | -4.8 | ·
Cc1ccc(CN2CCC(C(=O)Nc3cccc(-c4cccc(F)c4)c3)CC2)o1 | 2.42* | · | 2.21* | -142.4 | · | -121.5 | 2.3
COc1ccc(C(=O)NCC(c2ccco2)N(C)C)cc1S(=O)(=O)NCc1ccc(Cl)cc1 (configuration not stated) | 0.95 | · | 0.958 | 5.0 | · | 4.2 | ·
COCCCN(C(=O)CCSc1ccc(F)cc1)c1c(N)n(Cc2ccccc2)c(=O)[nH]c1=O | 1 | · | 1.13 | -0.1 | · | -13.3 | ·
COc1cc(CN2CCc3ccc(NC(=O)CCc4ccccc4OC)cc3C2)ccc1O | 1.2 | · | 0.64 | -19.5 | · | 36.0* | -24.5
O=C(/C=C/c1cccs1)NC(=S)NNC(=O)c1ccccc1O | 0.695 | -34.5 | 2.37* | 30.5 | 1.3 | -136.7 | 27.9
CCOC(=O)C1=C(c2ccc(OC)cc2)OC(N)=C(C#N)C1c1cccnc1 (configuration not stated) | 1.04 | · | 2.95* | -3.6 | · | -195.1 | -0.5
Cc1nnc(N2CCc3ccccc3C2)[nH]c1=O | 0.949 | 5.8 | 0.638 | 5.1 | 0.9 | 36.2* | -42.7
O=C(NN1C(=O)C2C3c4ccccc4C(c4ccccc43)C2C1=O)C1CC1 (configuration not stated) | 0.98 | 4.1 | 0.963 | 2.0 | 1 | 3.7 | ·
C/C(=N/Nc1ccccc1[N+](=O)[O-])c1ccc([N+](=O)[O-])cc1 | 0.906 | · | 0.632 | 9.4 | · | 36.8* | -232.7*
O=C(Cc1ccccc1)NNC(=S)Nc1ccc(Cl)cc1 | 0.901 | -4.7 | 2.06* | 9.9 | 1 | -105.7 | -37.2
O=C(O)c1ccc(NC(=S)NC2CCCCC2)cc1 | 1.03 | 1.0 | 0.867 | -2.6 | 1 | 13.3 | ·
O=C(O)CCCCCNS(=O)(=O)c1ccc2c3c(cccc13)C(=O)N2 | 0.923 | · | 0.879 | 7.7 | · | 12.1 | ·
COc1ccc(NC(=O)c2cc(-c3cc(C)c(C)cc3O)n[nH]2)c(OC)c1 | 1.04 | · | 2.12* | -4.4 | · | -111.5 | -19.5
CCn1c(=S)sc2c(=O)n(CC(=O)Nc3ccc(OC)c(Cl)c3)c(C)nc21 | 0.913 | · | 1 | 8.7 | · | -0.3 | ·
N#Cc1c(SCC(=O)Nc2ccc(C(F)(F)F)cc2)sc2c(O)cc(=O)[nH]c12 | 0.677 | · | 0.948 | 32.3 | · | 5.2 | ·
C[n+]1c(/C=C/c2ccc(O)cc2)ccc2ccccc21 | 0.72 | · | 0.555 | 28.0 | · | 44.5* | 4.1
COCCN(C(=O)c1snc(C(N)=O)c1N)C(C(=O)NC1CCCCC1)c1ccc(F)cc1 (configuration not stated) | 0.986 | · | 1.05 | 1.4 | · | -5.2 | ·
CC(=O)Nc1ccc(NC(=O)C2CC(=O)N(C(C)C)C2)cc1 (configuration not stated) | 0.895 | · | 0.632 | 10.5 | · | 36.8* | 19.9
SMILES | mIAP act | bIAP inh | hIAP activ | mIAP block | bIAP activator | hIAP block | hIAP act confirm
CCOc1cc(/C=C2/C(=O)ON=C2C)cc(Br)c1O | 0.947 | · | 0.615 | 5.3 | · | 38.5* | 9.3
CCCN(C(=O)CSc1ncccn1)C1CCS(=O)(=O)C1 (configuration not stated) | 0.939 | · | 1 | 6.1 | · | 0.0 | ·
NC(=O)c1nc(-c2ccco2)nc2c1[nH]c(=O)n2-c1ccc(Cl)c(Cl)c1 | 0.708 | · | 2.05* | 29.2 | · | -105.1 | -68.5
COCCCNC(=O)CCCN1C(=O)c2cccnc2Sc2ccccc21 | 1.03 | · | 1.04 | -3.3 | · | -4.3 | ·
O=C(Cc1ccccc1)NNC(=S)Nc1ccccc1 | 0.929 | -33.4 | 2.18* | 7.1 | 1.3 | -117.7 | 9.3
Cc1ccc(C2CC2C(=O)NNC(=S)Nc2ccc(Cl)cc2)cc1 (configuration not stated) | 0.935 | -10.8 | 2.39* | 6.5 | 1.1 | -139.1 | -11.3
CCN(CC)S(=O)(=O)c1cccc(C(=O)NC2CCCCC2)c1 | 0.926 | 3.1 | 0.941 | 7.4 | 1 | 5.9 | ·
CCc1ccc(N=C2N=C(N)c3ccccc32)cc1 | 0.96 | 8.5 | 0.624 | 4.0 | 0.9 | 37.6* | 21.2
COc1cccc(/C=N/Nc2ccc([N+](=O)[O-])cc2)c1O | 0.861 | · | 0.628 | 13.9 | · | 37.2* | -19.3
C#CCOCCOCCOCCNc1nc(N2CCN(C(=O)CCCCCCCCCCNC(=O)[C@H](CCCCN)n3cc(C[C@@H](C)CC)nn3)CC2)nc(N2CCN(C(=O)CCCCCCCCCCNC(=O)[C@H](CCCN=C(N)N)n3cc(C[C@@H](C)CC)nn3)CC2)n1 | 2 | · | 1.35 | -99.8 | · | -35.2 | ·
CN1C(=O)C(=O)/C(=C(/O)c2ccc(Br)cc2)C1c1ccc(Cl)cc1 (configuration not stated) | 0.927 | · | 0.593 | 7.3 | · | 40.7* | 5.4
COc1ccc(NC(=O)COC(=O)CN2C(=O)C3CCCCC3C2=O)cc1OC (configuration not stated) | 1.01 | · | 1.12 | -1.5 | · | -12.2 | ·
COc1cc(OC)c(C(=O)OCC(=O)NCC2CCCCC2)cc1OC | 0.94 | · | 0.991 | 6.0 | · | 0.9 | ·
O=[N+]([O-])c1ccc(Cl)c(S(=O)(=O)Nc2ccc(S(=O)(=O)N3CCOCC3)cc2)c1 | 0.877 | · | 0.879 | 12.3 | · | 12.1 | ·
Cc1cc(OCC(=O)Nc2ncn[nH]2)ccc1Cl | 1.04 | · | 2.01* | -4.0 | · | -100.7 | -87.0*
Cc1ccc(S(=O)(=O)Nc2ccc3c(c2)CC(=O)N([C@H](C)CO)C[C@@H](C)[C@H](CN(C)S(=O)(=O)c2ccccc2)O3)cc1 | 0.973 | · | 1.07 | 2.7 | · | -6.6 | ·
Cc1ccc2nc(CCc3nc4ccc(C)cc4[nH]3)[nH]c2c1 | 1.06 | · | 2.33* | -5.9 | · | -133.4 | -5.1
NC(=O)c1nc(-c2cccs2)nc2c1[nH]c(=O)n2-c1ccc(F)cc1 | 1.24 | -23.9 | 2.33* | -23.8 | 1.2 | -133.1 | -23.3
CC(=O)NNc1ncnc2c1cnn2-c1ccccc1 | 0.812 | -44.0 | 3.04* | 18.8 | 1.4 | -204.5 | -68.9
O=C(CCN1C(=O)S/C(=C/c2ccccc2)C1=O)Nc1ccc(O)c(C(=O)O)c1 | 1.04 | · | 1.28 | -3.9 | · | -27.8 | ·
Cc1c(C(=O)NNC(=S)Nc2ccc(S(N)(=O)=O)cc2)oc2ccccc12 | 0.813 | · | 2.05* | 18.7 | · | -105.4 | -5.2
CCSc1nnc(NC(=O)c2ccc3ccccc3n2)s1 | 0.85 | 0.9 | 2.13* | 15.0 | 1 | -112.6 | -7.1
Cc1ccc(S(=O)(=O)NCCC(=O)NNC(=O)COc2ccc(Br)cc2)cc1C | 1.06 | · | 2.48* | -6.5 | · | -147.9 | 41.0
